Screening data: PubChem BioAssay, Broad Institute
miR122 inh: miR-122 inhibition in Huh7 cells. actives 0.3% (n = 340,000). activation (reporter increase), % at 12.5 µM. Huh7 miR-122 Renilla luciferase sensor, 48 h; neutral wells = 0, positive control = 100. AID 602342;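 active = mean replicate activation score at least 90 and every replicate individually at or above 90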;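 note: higher luciferase means less miR-122 activity so hits act as miR-122 inhibitors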
Cneo AK release: Cryptococcus neoformans lysis via adenylate kinase release. C. neoformans lysis, adenylate kinase release luminescence, 4 h; normalised: neutral wells 0, clomiphene wells 100. lysis activity, % at 15 µM. actives 0.2% (n = 360,000);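 active = mean lysis activity across replicates of at least 80%, whatever share of replicates individually reach that level; inactive = mean lysis activity below 80%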
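Test system: log-phase Cryptococcus neoformans yeast cells; Quantity: yeast cell density of 5 × 10^6 cells/mL; Buffer or medium: YPD; Doses: single compound concentration per well; Timing: 4 h at 37 °C static, read 1 h later; Measured by: AK luminescence; Read-out basis: lysis from increased AK signal; Control set: Clomiphene as positive control.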
HIV Env fusion: blocks HIV Env-driven cell-cell fusion. inhibition, % at 12.3 µM. actives 1.1% (n = 360,000). HeLa-JRFL Env/CEM21 cell fusion, luciferase;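 active = mean replicate inhibition score of at least 50 and every replicate individually at or above 50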;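 note: 0% = plate neutral controls and 100% = maraviroc near 300 nM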
rRNA inh HTS: inhibitors of bacterial rRNA selective over humanized ribosomes | actives 1.6% (n = 350,000) | GFP signal change (wild-type ribosome), % (no concentration beside the values) | E. coli WT GFP vs humanized-ribosome RFP mutants, fluorescence, 24 h; active compounds read low; DMSO median 0, no signal -100;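 active = significant combined selectivity score with lowered wild-type GFP, culture density cut under 30%, mutant RFP and density less affected; inactive = any of these conditions unmet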
INS-1E GSIS act: primary screen for activators of insulin secretion dependent on glucose, INS-1E cells, GLuc reporter luminescence; INS-1E GLuc reporter insulin secretion, 2-3 h; activation, % at 16.6 µM; actives 0.61% (n = 370,000); AID 743287;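 active = lowest replicate activation of at least 40%, so every replicate reaches that level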;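 note: 0% = median of neutral control wells and 100% = median of IBMX positive control wells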
CFTR F508del cor: correctors of CFTR F508del function in bronchial epithelial cells | CFBE cells, YFP halide quenching; stimulated with forskolin plus potentiator P3; % fluorescence drop versus neutral controls | activity (quench increase), % at 7.58 µM | actives 0.36% (n = 350,000) | AID 720511;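 active = mean added fluorescence quench of at least 8% versus neutral control, with both replicates also reaching 8%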;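 note: cells transiently co-express mutant CFTR-F508del with the halide-sensitive YFP; corrector assay measuring rescue of mutant channel to the surface after 24 h compound exposure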
* hit, by the source's call; nt = not tested or not shown; [ ] = dose if it differs, or a comment. Most compounds without a hit are left out; they make up all but 3.1% or so of the library.

SMILES	miR122 inh	Cneo AK release	HIV Env fusion	rRNA inh HTS	INS-1E GSIS act	CFTR F508del cor
COC(=O)C1(C(=O)OC)C[C@H](c2ccc(OC)cc2)N(Cc2ccccc2OC)[C@@H]1c1cccs1	nt	nt	91.9*	11.2	nt	-3.1
O=C1CC(N2CCN(Cc3ccccc3)CC2)C(=O)N1 (stereo not given)	nt	nt	1.9	9.9	8.0	1.7
CCOc1ccc(C(=O)N2CCN(c3cccc(Cl)c3)CC2)cc1	nt	nt	7.4	-24.6	-41.8	-2.0
C[C@@H]1CN([C@@H](C)CO)C(=O)c2cccc(NC(=O)C3CCCCC3)c2O[C@H]1CN(C)Cc1ccccc1	2.6[16.7 µM]	-1.7	62.6*[16.7 µM]	-5.1	-11.9	-0.2
COC(=O)C1(C(=O)OC)C[C@H](c2ccc(OC)cc2)N(Cc2ccccc2OC)[C@@H]1c1ccc(OC)cc1	nt	nt	38.5	nt	-0.3	0.3
Cc1cc(OCC(=O)O/N=C(\N)Cc2cccs2)ccc1Br	-2.2	-3.6	nt	-23.6*	-1.3	4.3
CCOc1ccc(-c2nnc(-c3cccs3)o2)cc1OCC	4.5	0.6	-59.5	nt	15.2	nt
O=C(C[C@@H]1C[C@@H]2c3cc(NC(=O)C4CCC4)ccc3O[C@@H]2[C@H](CO)O1)NCC(F)(F)F	3.5[16.7 µM]	-11.4	-8.9[16.7 µM]	1.7	-0.9	-1.5
Cc1ccc(S(=O)(=O)N(C)C[C@@H]2OCCCC[C@H](C)Oc3ccc(NC(=O)NC(C)C)cc3C(=O)N([C@@H](C)CO)C[C@H]2C)cc1	8.0[16.7 µM]	1.9	-9.4[16.7 µM]	-1.7	-6.6	1.0
Cc1oc(-c2ccccc2F)nc1CN1CCC(C(=O)NCCC2=CCCCC2)CC1	-6.1	4.7	90.3*	nt	nt	nt
O=C1NCCCOCc2cn(nn2)CC[C@H]1Cc1ccc(-c2ccccc2)cc1	nt	nt	nt	-0.5	19.0	nt
COCCn1c(C(=O)N(C)C)cc2c1C[C@H]1CN(C(=O)c3ccccc3)[C@@](Cc3ccc(F)cc3)(C(=O)OC)[C@@H]21	nt	nt	-3.5	8.9	-18.1	0.0
O=C(C[C@H]1CC[C@@H]2[C@H](COC[C@H](O)CN2CCC(F)(F)F)O1)NCc1ccc(Oc2ccccc2)cc1	-5.4[16.7 µM]	0.7	-20.9[16.7 µM]	0.3	-17.1	3.2
COC(=O)C1CCCCN1C(=O)c1cc(COc2cccc3cnccc23)on1 (stereo not given)	-3.9	0.6	63.9*	-31.0*	-50.2	-0.1
COc1cccc2c1C(=N)c1c(O)c3c(c(O)c1C2=O)CC(O)(C(C)=O)CC3OC1CC(N)C(O)C(C)O1 (stereo not given)	24.8	nt	nt	nt	nt	nt
O=C(CNC(=O)C(c1ccccc1)c1ccccc1)N/N=C/c1ccc(O)c([N+](=O)[O-])c1	10.6	-0.7	nt	-19.8*	-27.1	-1.4
C[C@@H]1CN([C@@H](C)CO)C(=O)c2cccc(NC(=O)C3CCCCC3)c2O[C@@H]1CN(C)C(=O)Nc1ccc2c(c1)OCO2	-7.9[16.7 µM]	-0.9	nt	0.6	4.8	-0.4
Cc1ccc2[nH]c3c(c2c1)CN(C(=O)CN1c2ccc(F)cc2CCC1C)CC3 (stereo not given)	14.3	-0.9	59.7*	nt	nt	nt
CC=Cc1ccc2n(c1=O)C[C@@H]1[C@@H](CO)[C@H](C(=O)NCC)N(CC3CCOCC3)[C@H]21 (mixture of isomers)	nt	nt	nt	0.3	8.6	nt
O=C(Cn1nnc(-c2ccccc2)n1)N=Nc1c(O)[nH]c2ccccc12	2.4	nt	-134.2	nt	92.8*	nt
COc1ccc2c3c([nH]c2c1)[C@H](CO)N(C(=O)Nc1ccc(F)cc1)CC31CN(CC2CCOCC2)C1	nt	nt	-7.2[16.7 µM]	-2.5	6.0	-4.4
O=C1CCCS(=O)(=O)c2ccccc21	171.5*	2.2	10.0	nt	nt	1.8
CC(C)(O)C#Cc1cccc(-c2nc(C(=O)O)cc3c2[C@H](CCO)N(S(=O)C(C)(C)C)C3)c1 (stereo not given in full)	nt	0.7	13.7[16.7 µM]	5.3	5.3	nt
C[C@H]1CN([C@@H](C)CO)C(=O)c2cccc(NC(=O)C3CCOCC3)c2O[C@@H]1CN(C)Cc1ccc(C(F)(F)F)cc1	105.3*[16.7 µM]	1.2	nt	2.7	-6.7	5.7
CCOc1ccccc1N1CCN(S(=O)(=O)c2cccs2)CC1	23.4	0.1	nt	-23.8*	-9.8	-1.8
SMILES	miR122 inh	Cneo AK release	HIV Env fusion	rRNA inh HTS	INS-1E GSIS act	CFTR F508del cor
COCC(=O)N(C)C[C@@H]1Oc2cc(C3=CCCCC3)ccc2S(=O)(=O)N([C@@H](C)CO)C[C@@H]1C	-0.3[16.7 µM]	0.2	-5.6[16.7 µM]	-0.5	-4.7	-2.4
CCS(=O)(=O)Nc1ccc2c(c1)C(=O)N(C)[C@@H]1CC[C@@H](CC(=O)NCc3ccccc3F)O[C@H]1CO2	nt	-5.1	6.5[16.7 µM]	2.7	14.2	nt
CS(=O)(=O)N(Cc1ccccc1)c1ccc(C(=O)Nc2cccnc2)cc1	-0.6	-2.8	-19.1	nt	nt	nt
CCOc1cc(CNCc2ccncc2)cc(Br)c1OCc1ccc(F)cc1	-11.2	-0.4	62.9*	nt	nt	nt
COc1ccc(N2CCN(C(=O)c3ccc(C)cc3)CC2)c([N+](=O)[O-])c1	nt	nt	-11.2	nt	-9.8	nt
O=C(Nc1cccc(Cl)c1)N1C[C@H]2[C@@H](c3ccccc31)[C@H](CO)N2CC1CCCCC1	-3.2[16.7 µM]	-3.0	nt	-58.5*	-17.9	1.7
CC1S/C(=N/N=C/c2ccco2)N(Cc2ccc(F)cc2)C1=O (stereo not given)	nt	nt	-0.7	-10.3	-18.4	2.5
CCC(=O)N1CCc2cc(OC)c(OC)cc2C1COc1ccccc1OC (stereo not given)	nt	nt	4.0	-15.5	47.5*	2.1
COc1ccc(OCc2cc(C(=O)N3CCN(C4CCCC4)CC3)no2)c(Cl)c1	-2.6	-1.5	-51.7	-28.8*	-11.5	0.7
CCCCC(=O)Nc1ccc(C(=O)NNC(=O)c2ccc(C)c(Br)c2)cc1	1.9	1.0	-1.8	nt	63.8*	nt
Cc1ccc(C(=O)N/C(=C\c2ccc(Br)cc2)c2nc(=S)[nH][nH]2)cc1	2.5	0.3	nt	-24.8*	1.8	1.0
COc1cc(NC(=O)CN2CCC(Cc3ccccc3)CC2)c(C)cc1[N+](=O)[O-]	-1.3	5.5	10.1	nt	57.9*	nt
CC[C@]12c3[nH]c4ccccc4c3CCN1C(=O)C(CC(=O)NCC13CC4CC(CC(C4)C1)C3)C[C@@H]2C(=O)N1CCN(C(=O)C2CC2)CC1 (stereo not given in full)	-12.6	1.1	99.7*	8.5	-37.5	0.8
O=C(Nc1ccc2c(c1)[C@@H]1C[C@@H](CC(=O)N3CCc4ccccc4C3)O[C@H](CO)[C@@H]1O2)C1CCC1	4.0[16.7 µM]	1.2	-37.8[16.7 µM]	-1.1	-1.0	-2.7
CC(=O)Nc1cccc(-c2ccnc3c2CC(C(=O)Nc2ccc4c(c2)OCO4)O3)c1 (stereo not given)	-2.6	1.5	-3.7	-21.9*	0.7	7.0
COc1ccc(NS(=O)(=O)c2ccc(N/N=C(\C)c3ccncc3)c([N+](=O)[O-])c2)cc1	nt	nt	19.4	-23.1*	-11.5	nt
Cc1cccc(NC2=C/C(=N/S(=O)(=O)c3cccs3)c3ccccc3C2=O)c1	nt	nt	75.6*	nt	-26.4	nt
N#Cc1c(-c2cccc(Br)c2)cc(-c2cccnc2)nc1N	3.2	10.8	nt	nt	89.9*	nt
